Rows were chosen to be rich in hits. Some 3.7% of all compounds tested hit in one or more screens of this group.
KCNK3 inh: human KCNK3 channel inhibitors, primary screen, CHO cells, FluxOR thallium flux, B-score. AID 602410, 2012. FluxOR fluorescence; stronger effect = lower value. B-score at 10 µM. 340,000 compounds, 0.84% hits;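 active = B-score under library mean minus 4 SD, starting fluorescence ratio at most library mean plus 5 SD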;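 also: more negative B-score means stronger inhibition of thallium flux through KCNK3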
KCNQ1 pot: potentiators or activators of KCNQ1 channel, primary screen, cell-based, thallium flux, high-throughput. 310,000 compounds, 0.35% hits. AID 2648, 2010. CHO-K1 KCNQ1, thallium flux FluxOR fluorescence; stronger effect = higher value. Potassium voltage-gated channel subfamily KQT member 1 (Homo sapiens), P51787. B-score at 10 µM;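 active = fluorescence ratio B-score, a plate-corrected score, at least three library SD, with initial intensity B-score within 5 SD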
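Schedule – 37 °C overnight plating, 90-min dark dye load, 20-min compound pretreatment · System – stable KCNQ1 CHO-K1 line · Probe or stimulus – thallium- and potassium-containing depolarizing buffer · Measured by – kinetic FluxOR fluorescence, 10 s baseline plus 110 s post-stimulus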
Kir21 inh: inhibitors of mouse Kir2.1 inward-rectifier potassium channel. 310,000 compounds, 0.85% hits. Inward rectifier potassium channel 2 (Mus musculus), P35561. B-score at 10 µM. HEK293-Kir2.1, FluxOR thallium flux fluorescence; stronger effect = lower value;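 active = fluorescence ratio B-score at or below minus 3 SD of library scores, with starting-brightness B-score within 2 SD, cut at about -4.2 in these data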;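 also: channel flux triggered by added potassium and thallium sulfate stimulus; B-score of peak minus minimum fluorescence over baseline after thallium stimulus; more negative B-score means stronger Kir2.1 block with less thallium influx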
KCNQ1 inh: inhibitors of human KCNQ1 channel, primary screen, cell-based, thallium flux, high-throughput. Potassium voltage-gated channel subfamily KQT member 1 (Homo sapiens), P51787. CHO-K1 KCNQ1, FluxOR thallium flux fluorescence; stronger effect = higher value. B-score at 10 µM. 310,000 compounds, 1.3% hits;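 active = compounds whose thallium flux B-score, printed positive for inhibition, exceeds three library SD while starting fluorescence stays within three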;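 also: channel opened by potassium depolarization with thallium stimulus after 20 min compound exposure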
KCNK9 block: KCNK9 potassium channel inhibitors, primary screen, HEK293 cells, thallium flux; Potassium channel subfamily K member 9 (Homo sapiens), Q9NPC2; FluxOR thallium flux fluorescence; stronger effect = lower value; B-score at 10 µM; 310,000 compounds, 1.2% hits;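 active = ratio B-score over 3 SD below the library mean, with starting fluorescence within 5 SD of its mean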;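 also: negative B-score means less thallium flux so channel inhibition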
hERG rescue: hERG rescue from dofetilide block, primary screen, cell-based, CHO-hERG, FluxOR thallium flux, dofetilide IC70. activation (rescue from dofetilide block), less the hit threshold, % at 10 µM. Voltage-gated inwardly rectifying potassium channel KCNH2 (Homo sapiens), Q12809. AID 1511, 2009. 310,000 compounds, 0.51% hits. dofetilide IC70 present;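 active = activation above the mean of controls blocked by dofetilide plus 5 SD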;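 also: thallium influx through hERG after potassium depolarization seen as dye fluorescence rise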
Target sequence (Q12809 whole entry, looked up): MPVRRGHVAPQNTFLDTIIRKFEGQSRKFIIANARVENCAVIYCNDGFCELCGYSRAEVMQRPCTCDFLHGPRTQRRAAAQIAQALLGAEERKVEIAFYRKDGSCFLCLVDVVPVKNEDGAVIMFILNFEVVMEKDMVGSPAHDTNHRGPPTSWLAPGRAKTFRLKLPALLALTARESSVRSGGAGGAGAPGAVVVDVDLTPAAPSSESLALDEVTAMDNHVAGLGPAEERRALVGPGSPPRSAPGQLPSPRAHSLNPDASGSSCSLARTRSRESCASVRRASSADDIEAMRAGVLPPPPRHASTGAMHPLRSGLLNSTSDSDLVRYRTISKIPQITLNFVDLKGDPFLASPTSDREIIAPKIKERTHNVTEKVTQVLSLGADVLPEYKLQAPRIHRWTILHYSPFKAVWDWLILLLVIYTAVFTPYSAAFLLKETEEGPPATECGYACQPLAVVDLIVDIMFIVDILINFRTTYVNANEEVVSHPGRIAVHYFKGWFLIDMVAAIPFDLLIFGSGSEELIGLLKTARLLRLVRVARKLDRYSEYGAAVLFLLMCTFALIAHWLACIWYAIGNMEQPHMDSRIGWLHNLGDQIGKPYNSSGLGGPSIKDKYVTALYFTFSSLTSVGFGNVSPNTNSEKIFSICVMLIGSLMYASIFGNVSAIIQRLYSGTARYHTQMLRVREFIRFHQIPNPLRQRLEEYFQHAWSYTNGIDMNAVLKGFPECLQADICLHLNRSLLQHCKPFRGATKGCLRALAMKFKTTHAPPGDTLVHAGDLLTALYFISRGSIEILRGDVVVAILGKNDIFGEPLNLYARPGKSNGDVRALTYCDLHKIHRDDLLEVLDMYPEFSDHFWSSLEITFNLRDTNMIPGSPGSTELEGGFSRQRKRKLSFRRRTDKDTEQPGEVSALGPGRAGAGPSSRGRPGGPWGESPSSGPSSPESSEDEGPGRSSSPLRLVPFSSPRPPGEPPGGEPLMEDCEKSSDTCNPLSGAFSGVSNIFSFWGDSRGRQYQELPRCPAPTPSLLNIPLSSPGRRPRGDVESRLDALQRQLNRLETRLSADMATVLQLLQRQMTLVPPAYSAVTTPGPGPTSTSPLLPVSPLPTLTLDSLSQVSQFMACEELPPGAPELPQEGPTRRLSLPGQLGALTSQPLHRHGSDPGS
KCNK9 block conf: KCNK9 potassium channel inhibitors, confirmation, HEK293 cells, thallium flux, duplicate. shares compounds with KCNK9 block. FluxOR thallium flux fluorescence. 4,900 compounds, 43% hits. inhibition, % at 10 µM;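 active = thallium signal inhibited by more than 5 SD of the compound-free buffer control wells, on both duplicate plates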;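 also: 0% = assay buffer control wells without compound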
Kir21 sel: mouse Kir2.1 channel inhibition, confirmation, selectivity assay for KCNK9 modulator project, cell-based, HEK293, thallium flux. shares compounds with KCNK9 block. Kir2.1 cells, FluxOR thallium flux fluorescence. inhibition, % at 10 µM. 4,900 compounds, 4% hits;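 active = thallium signal drop more than 5 SD beyond the mean of the no-compound control wells, seen in both duplicate plates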;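 also: signal is fluorescence rise after thallium addition divided by baseline fluorescence; plate controls were assay buffer only for no effect and full block by chlorpromazine control for full effect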
KCNK9 uninduced: thallium flux in non-induced HEK293 cells, confirmation, counter-screen for KCNK9 inhibitor project, cell-based, second counter screen, non-induced KCNK9-HEK293; shares compounds with KCNK9 block; 4,900 compounds, 40% hits; inhibition, % at 10 µM; FluxOR thallium flux;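 active = thallium signal drop beyond 5 SD of the untreated control mean, on both duplicate plates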;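 also: plate controls were buffer only IC0 wells for no effect and SID17386958 at its maximal inhibitory level for full effect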
* marks the source's active call; other numbers are inactive results.

Screening COc1ccccc1N1CCN(c2nc(C)nc3c2oc2ccccc23)CC1 returned KCNK3 inh -9*, KCNQ1 pot inactive, Kir21 inh 1.3, KCNQ1 inh inactive, KCNK9 block -14*, hERG rescue -27, KCNK9 block conf inactive, Kir21 sel inactive and KCNK9 uninduced 32%*.
`O=C(CN1CCN(Cc2ccc3c(c2)OCO3)CC1)Nc1ccc2[nH]c(=O)[nH]c2c1` gave KCNK3 inh inactive.
`COC(=O)c1cc2sc(Cl)cc2n1CC(=O)Nc1cccc(SC)c1` gave KCNK3 inh inactive, KCNQ1 pot inactive, Kir21 inh 0.3, KCNQ1 inh inactive, KCNK9 block -10*, hERG rescue -4, KCNK9 block conf 48%*, Kir21 sel inactive and KCNK9 uninduced 32%*.
Screening O=C1CCc2cc(S(=O)(=O)Nc3ccccc3F)cc3c2N1CCC3 returned KCNK3 inh inactive, KCNQ1 pot inactive, Kir21 inh -1, KCNQ1 inh inactive, KCNK9 block inactive and hERG rescue -11.
`O=C(CN1CCN(c2ccccc2)CC1)Nc1c(C(=O)C2CC2)oc2ccccc12` gave KCNK3 inh inactive, KCNQ1 pot inactive, Kir21 inh 0.41, KCNQ1 inh inactive, KCNK9 block -11*, hERG rescue -5, KCNK9 block conf 32%*, Kir21 sel inactive and KCNK9 uninduced inactive.
O=C(NCc1nnc(SCC(=O)N2CCCc3ccccc32)n1-c1ccccc1)c1cccc2ccccc12 was read as KCNK3 inh inactive, KCNQ1 pot inactive, Kir21 inh -0.51, KCNQ1 inh inactive, KCNK9 block inactive and hERG rescue -13.
`Cc1nn(C)cc1/C=N\NC(=O)c1ccc2c(c1)c(C)c(C)n2Cc1ccccc1` gave KCNK3 inh inactive, KCNQ1 pot inactive, Kir21 inh 0.9, KCNQ1 inh inactive, KCNK9 block -19*, hERG rescue 1, KCNK9 block conf 64%*, Kir21 sel inactive and KCNK9 uninduced 40%*.
C/C=C/c1ccc(OCC(=O)Nc2cc(S(=O)(=O)N3CCOCC3)ccc2N2CCCC2)c(OC)c1 was read as KCNK3 inh inactive, KCNQ1 pot inactive, Kir21 inh 0.87, KCNQ1 inh inactive, KCNK9 block inactive and hERG rescue -14.
Cc1cccc2c(C(=O)O)cc(-c3cccnc3)nc12 was read as KCNK3 inh inactive, KCNQ1 pot inactive, Kir21 inh -2.9, KCNQ1 inh inactive, KCNK9 block inactive and hERG rescue -5.
For CCc1nnc(NS(=O)(=O)c2ccc(NCc3cc(Cl)cc(Cl)c3O)cc2)s1 the results were KCNK3 inh inactive, KCNQ1 pot inactive, Kir21 inh 0.34, KCNQ1 inh inactive, KCNK9 block inactive, hERG rescue -20, KCNK9 block conf inactive, Kir21 sel inactive and KCNK9 uninduced inactive.
`CCOc1ccccc1NC(=O)CSc1nnc(-c2ccccc2Cl)n1Cc1ccco1` gave KCNK3 inh inactive, KCNQ1 pot inactive, Kir21 inh -2.2, KCNQ1 inh inactive, KCNK9 block -10*, hERG rescue -7, KCNK9 block conf 53%*, Kir21 sel inactive and KCNK9 uninduced 36%*.
`COc1ccccc1NC(=O)Nc1sccc1-c1nc2ccccc2s1` gave KCNK3 inh inactive, KCNQ1 pot inactive, Kir21 inh 0.08, KCNQ1 inh inactive, KCNK9 block -13*, hERG rescue -5, KCNK9 block conf 70%*, Kir21 sel inactive and KCNK9 uninduced 40%*.
COc1cc(C#N)ccc1OCC(=O)N1CCc2ccccc2C1 was read as KCNK3 inh inactive, KCNQ1 pot inactive, Kir21 inh 0.19, KCNQ1 inh inactive, KCNK9 block inactive and hERG rescue -8.
CCOC(=O)N1CCC(N2Cc3cccc(C(=O)Nc4ccc(OCC)cc4)c3C2=O)CC1 was read as KCNK3 inh inactive, KCNQ1 pot inactive, Kir21 inh 0.06, KCNQ1 inh inactive, KCNK9 block inactive and hERG rescue -10.
Screening Cc1cc(C)cc(NC(=S)NCc2ccc3[nH]c4c(c3c2)CCCC4)c1 returned KCNK3 inh inactive, KCNQ1 pot inactive, Kir21 inh -0.05, KCNQ1 inh inactive, KCNK9 block inactive, hERG rescue -16, KCNK9 block conf inactive, Kir21 sel inactive and KCNK9 uninduced inactive.
Screening CCC/C=N/Nc1nnc(Cc2ccc(OC)c(OC)c2)c(=O)[nH]1 returned KCNK3 inh inactive, KCNQ1 pot inactive, Kir21 inh 1.4, KCNQ1 inh inactive, KCNK9 block inactive and hERG rescue -4.
Cc1ccc(CNC(=O)C(=O)NCC2CCCN2S(=O)(=O)c2cc(C)ccc2C)cc1 (stereo unspecified) was read as KCNK3 inh inactive, KCNQ1 pot inactive, Kir21 inh -0.1, KCNQ1 inh inactive, KCNK9 block inactive and hERG rescue -9.
For CC[C@]12c3[nH]c4ccccc4c3CCN1C(=O)C(CC(=O)NCCCOC)C[C@@H]2C(=O)N1CCN(C(=O)c2ccco2)CC1 (stereo partly specified) the results were KCNK3 inh inactive.
Screening CCOC(=O)Cc1csc(SCC(=O)Nc2cccc(Cl)c2)n1 returned KCNK3 inh inactive, KCNQ1 pot inactive, Kir21 inh 1, KCNQ1 inh inactive, KCNK9 block inactive and hERG rescue -9.

Screens as filed in PubChem.
